Screening data deposited in PubChem by several laboratories.
EBI2 block = EBI2 receptor antagonists, beta-arrestin recruitment, primary screen, cell-based, luminescence, 7a,25-OHC stimulation, uHTS | 7a,25-OHC stimulated | inhibition, % at 5 µM | AID 651636, 2012 | G-protein coupled receptor 183 (Homo sapiens), P32249 | hit rate 0.81% among 360,000; in the data active = inhibition above about 38%;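 also: enzyme fragment complementation signal reports receptor beta-arrestin coupling in cells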
MC4R antag cAMP = MC4R antagonists of cAMP signaling, primary screen, cell-based, TR-FRET, antagonist arm of biased-ligand search. Melanocortin receptor 4 (Homo sapiens), P32245. MC4R-expressing cells, MTII-stimulated cAMP, LANCE TR-FRET. inhibition, % at 6.5 µM. hit rate 0.48% among 360,000;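 active = inhibition above its plate's cutoff, the mean of tested wells on that plate plus 3 SD, cut at about 29% in these data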
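Assay system: U2OS-MC4R stable cell line; Also added: Melanotan II; Technique: Eu-cAMP/anti-cAMP TR-FRET, emission 671 nm; Times: 30-min compound, 1-h challenge, 1-h detection, room temperature.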
m5-HT2A agonist = mouse Htr2a agonists via beta-arrestin recruitment, primary screen, cell-based, luminescence; 5-hydroxytryptamine receptor 2A (Mus musculus), P35363; CHO-K1 mHTR2A beta-arrestin complementation; percent of 30 µM serotonin response; activation, % at 7.6 µM; hit rate 0.66% among 360,000;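 active = activation above a run cutoff, the mean activation of all tested compounds plus 3 SD, cut at about 14% in these data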
Target sequence (P35363 whole entry, looked up): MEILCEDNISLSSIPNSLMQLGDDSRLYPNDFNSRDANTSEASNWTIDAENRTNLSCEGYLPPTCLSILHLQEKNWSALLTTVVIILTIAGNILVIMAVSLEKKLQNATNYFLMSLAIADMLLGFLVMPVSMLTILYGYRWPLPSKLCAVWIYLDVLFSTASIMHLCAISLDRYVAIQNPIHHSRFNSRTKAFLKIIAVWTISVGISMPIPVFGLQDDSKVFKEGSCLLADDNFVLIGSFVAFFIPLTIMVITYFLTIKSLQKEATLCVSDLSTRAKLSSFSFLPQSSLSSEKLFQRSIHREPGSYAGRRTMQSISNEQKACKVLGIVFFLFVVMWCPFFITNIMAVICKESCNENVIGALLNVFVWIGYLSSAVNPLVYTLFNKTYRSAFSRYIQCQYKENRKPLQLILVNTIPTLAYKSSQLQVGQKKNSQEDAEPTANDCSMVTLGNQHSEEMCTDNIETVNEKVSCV
MC4R ag barr = MC4R agonists recruiting beta-arrestin, primary screen, cell-based, luminescence, agonist arm of biased-ligand search; hit rate 0.98% among 360,000; U2OS MC4R beta-arrestin complementation; percent of melanotan II response, DMSO zero; activation, % at 8.9 µM; Melanocortin receptor 4 (Homo sapiens), P32245; AID 540308, 2011;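 active = activation above a per-plate cutoff, the mean activation of sample wells on that plate plus 3 SD, cut at about 8% in these data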
EBI2 conf = EBI2 antagonist hit retest, beta-arrestin, confirmation, cell-based, single concentration, luminescence, 7a,25-OHC stimulation; shares compounds with EBI2 block; 7a,25-OHC antagonism; inhibition, % at 5 µM; hit rate 29% among 2,400; AID 651997, 2013;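 active = inhibition of at least 50%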
EBI2 ag = EBI2 agonist activity of antagonist hits, confirmation, counter-screen for EBI2 antagonist project, cell-based, single concentration, agonist mode, luminescence; activation, % at 5 µM; EBI2-expressing cells, 60 min; 0% vehicle, 100% 7α,25-dihydroxycholesterol control; shares compounds with EBI2 block; 2,400 tested, under 10 active; AID 652000, 2013;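 active = activation of at least 50%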
bGal cs = E. coli beta-galactosidase enzyme inhibition, confirmation, counter-screen for EBI2 antagonist project, biochemical, luminescence, single concentration; shares compounds with EBI2 block; purified beta-galactosidase, luminescent Galacton Star, 15 min; inhibition, % at 5 µM; hit rate 1% among 2,400; AID 652176, 2013;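 active = replicate-average signal at least 3 plate SD below neutral wells, shown as high inhibition, flagging enzyme-inhibiting false positives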;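 also: higher means stronger loss of beta-gal luminescence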
Of the large screens only hits and unclear results are named; the others gave an inactive call (follow-up assays come after a bar, where shown). Most compounds without a hit are left out; they make up all but 2.8% or so of the library.

CC(=O)OC1C=CC2[C@H]3Cc4ccc(O)c5c4[C@@]2(CCN3C)C1O5 (stereo partly specified)	none
COC(=O)C1=C(c2ccc(Cl)c(C(F)(F)F)c2)C[C@@H]2CC[C@H]1N2C(=O)NCCOc1ccc(OC)cc1	EBI2 block 44.3 | EBI2 conf inactive | EBI2 ag inactive | bGal cs inactive
COc1cc(CN2CCN(C(=O)COc3ccccc3)CC2)cc(OC)c1OC	none
O=c1c(C=NCc2cccs2)c(O)n(C2CCCCC2)c(=O)n1C1CCCCC1	EBI2 block 44.1 | EBI2 conf inactive | EBI2 ag inactive | bGal cs inactive
Nc1c(C(=O)NCCN2CCOCC2)c2nc3ccccc3nc2n1Cc1ccccc1	EBI2 block 74.1 | EBI2 conf inactive | EBI2 ag inactive | bGal cs inactive
COC(=O)C1=C(c2c(C)noc2C)C[C@@H]2CC[C@H]1N2C(=O)NCCCOC(C)C	none
O=C(COc1ccc(Cl)cc1)N1CCN(C/C=C/c2ccccc2)CC1	EBI2 block 95.8 | EBI2 conf 86.2 | EBI2 ag inactive | bGal cs inactive
O=C(COc1ccccc1)N1CCN(C/C=C/c2ccccc2)CC1	EBI2 block 72.2 | EBI2 conf 59.8 | EBI2 ag inactive | bGal cs inactive
CCC(C)OC(=O)c1c(N)n(Cc2cccs2)c2nc3ccccc3nc12 (stereo unspecified)	EBI2 block 44.4 | EBI2 conf inactive | EBI2 ag inactive | bGal cs inactive
COc1ccc(OCC(=O)N2CCN(C/C=C/c3ccccc3)CC2)cc1	EBI2 block 93.4 | EBI2 conf 77.2 | EBI2 ag inactive | bGal cs inactive
C[C@]12CCC3C(CC[C@H]4C[C@H](O)CC[C@]34C)C1CCC2=O (stereo partly specified)	none
O=C(COc1ccccc1)N1CCN(CC(O)COc2ccccc2)CC1 (stereo unspecified)	none
COCCN1Cc2cc(=O)n3c([nH]c4ccccc43)c2C1=N	none
COC(=O)C1=C(c2ccc(OCc3ccccc3)cc2)C[C@@H]2CC[C@H]1N2C(=O)NCc1ccccc1OC	none
COC(=O)C1=C(c2ccc(OCc3ccccc3)cc2)C[C@@H]2CC[C@H]1N2C(=O)NCc1ccccc1C(F)(F)F	EBI2 block 62.9 | EBI2 conf inactive | EBI2 ag inactive | bGal cs inactive
COc1ccc(OCC(=O)N2CCN(C3CCC(c4ccccc4)CC3)CC2)cc1 (stereo unspecified)	EBI2 block 85.2 | EBI2 conf 63.4 | EBI2 ag inactive | bGal cs inactive
Nc1c(C(=O)NCCc2ccccc2)c2nc3ccccc3nc2n1CCN1CCOCC1	none
CCN1CCN(C(=O)COc2ccc(S(=O)(=O)Nc3ccc(Cl)cc3)cc2)CC1	none
CC[C@]12CC[C@H](O)CC1=CCC1C2CC[C@]2(C)C(=O)CCC12 (stereo partly specified)	none
